# Source: ChEMBL document CHEMBL1150866, “Chemical constituents from Lippia sidoides and cytotoxic activity” (J Nat Prod, 2001)
# Assays:
# Format in all cases: functional, cell-based
# HL-60 = assay: Cytotoxicity against human HL60 cells after 3 days by MTT assay; details: HL-60, 72 h
# Method in brief: (§1)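 Suspension cells were kept in RPMI1640 with 10% FBS and seeded at 0.5×10^6 cells/100 μL without preincubation. Fresh medium holding 0.39–25 μg/mL drug was added, and cells were exposed for 3 days. MTT in serum-free medium was then given for 3 h at 37 °C, the formazan dissolved in DMSO, and absorbance read at 550 nm.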
# SW1573 = assay: Cytotoxicity against human SW1573 cells after 3 days by MTT assay; details: SW1573, 72 h
# Method in brief: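 Adherent cells were grown in RPMI1640 with 10% FBS, plated at 0.2×10^5 cells/100 μL, and left 24 h to attach. Drug in fresh medium was applied at 0.39–25 μg/mL for 3 days. Viability was by MTT in serum-free medium for 3 h at 37 °C, with DMSO solubilization and absorbance at 550 nm.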
# CCRF-CEM = assay: Cytotoxicity against human CEM cells after 3 days by MTT assay; details: 72 h; method in brief: as §1
Compound,IC50 (HL-60),IC50 (SW1573),IC50 (CCRF-CEM)
CC(=O)Oc1c(-c2c3c(c4ccccc4c2OC(C)=O)OC(C)(C)C=C3)c2c(c3ccccc13)OC(C)(C)C=C2,> 10 mg/L,> 10 mg/L,> 10 mg/L
O=c1cc(-c2ccc(O)c(O)c2)oc2cc(O[C@@H]3O[C@H](CO)[C@@H](O)[C@H](O)[C@H]3O)cc(O)c12 [GALUTEOLIN],> 10 mg/L,> 10 mg/L,> 10 mg/L
COc1cc([C@H]2c3cc(O)c(OC)cc3C[C@@H](CO)[C@@H]2CO)ccc1O [ISOLARICIRESINOL],> 10 mg/L,> 10 mg/L,> 10 mg/L
COc1cc2c(c3ccccc13)OC(C)(C)C=C2 [LAPACHENOL],> 10 mg/L,> 10 mg/L,> 10 mg/L
CC1=C[C@H]2C3=C(C(=O)c4ccccc4C3=O)[C@]3(O)c4ccccc4C(=O)[C@@]2(/C=C/C(C)(C)O)[C@H]3C1 [LIPPSIDOQUINONE],2.38 mg/L,–,2.58 mg/L
O=c1cc(-c2ccc(O)c(O)c2)oc2cc(O)cc(O)c12 [LUTEOLIN],> 10 mg/L,> 10 mg/L,> 10 mg/L
O=c1c(O)c(-c2ccc(O)c(O)c2)oc2cc(O)cc(O)c12 [QUERCETIN],> 10 mg/L,> 10 mg/L,> 10 mg/L
O=C1c2c(O)cc(O)cc2OC(c2ccc(O)c(O)c2)C1O (stereo unspecified) [TAXIFOLIN],> 10 mg/L,> 10 mg/L,> 10 mg/L
CC(C)=CC1Oc2c(c3c(c4ccccc24)OC(C)(C)C=C3)C2=C1C(=O)c1ccccc1C2=O (stereo unspecified) [TECOMAQUINONE],> 10 mg/L,> 10 mg/L,> 10 mg/L
Cc1ccc2c(c1)C(=O)c1ccccc1C2=O [TECTOQUINONE],> 10 mg/L,> 10 mg/L,> 10 mg/L
CC1(C)C=Cc2c(-c3c4c(c5ccccc5c3O)OC(C)(C)C=C4)c(O)c3ccccc3c2O1 [tectol],1.79 mg/L,–,0.78 mg/L
